For test [1], the system named is LNCaP cells. In words: MTT proliferation assay, LNCaP cells. Format: cell-based. On the technique in general: Tetrazolium assays rely on reduction of a dye to a coloured formazan, in cell work by metabolically active cells.
The test system of test [2] is MCF-7 cells. The test can be described thus: MTT proliferation assay, MCF-7 cells. It counts as cell-based. The following applies: same concentrations as used for Protac-B.
Test [3] deals with T47D cells. In words: MTT proliferation assay, T47D cells. Format: cell-based. The following applies: same concentrations as used for Protac-B.
Test [4] relates to estrogen receptor-α (ERα). The following applies: estradiol stimulation; ref Pink and Jordan, 1996; cited from earlier work.
The target in test [5] is VHL-Elongin B-Elongin C protein complex (Homo sapiens, UniProt P40337+Q15369+Q15370). The test can be described thus: Fluorescence polarization competitive binding assay with VHL. The following applies: FP competition assay; negative control. On the technique in general: Fluorescence polarisation rises when a labelled molecule tumbles more slowly, as on binding a larger partner.

The test system of test [6] is PC-3 cells. In words: MTT proliferation assay, PC-3 cells. It counts as cell-based. Particulars: 72 h, same concentrations as used on LNCaP cells. The gist of the method:
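Cells were grown in phenol-red-free RPMI 1640 with 10% FBS, 37 °C, 5% CO2, and seeded at 10 000/well. Test compound or free hormone at matched concentrations was added 24–48 h after plating; the PC-3 exposure was 72 h. MTT read-out: medium removed, DMSO solubilisation, absorbance 550 nm. Single triplicate experiment, representative of three.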

For test [7], the system named is androgen receptor (AR). In words: Western blot of AR protein levels in LNCaP cells. Particulars: 72 h, increasing concentrations that inhibited proliferation. Format: cell-based. On the technique in general: A western blot detects proteins with antibodies after separation by electrophoresis.
The test system of test [8] is LNCaP cells. The test can be described thus: Cell cycle profile by flow cytometry. Particulars: 72 h, propidium iodide staining. Format: cell-based. The method, boiled down: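 LNCaP cells kept at 37 °C, 5% CO2, in phenol-red-free RPMI 1640 with 10% FBS. Plated at 30 000 cells per cm2 and treated from 24–48 h after plating. Trypsinised, pelleted at 250 g for 5 min, fixed in 70% ethanol and held at −20 °C. Just before acquisition, stained with 3.4 mM sodium citrate, 0.3% Triton X-100, propidium iodide 0.1 mg/ml and RNase A 20 μg/ml, then run on a flow cytometer.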

As to `C[C@]12CCC(=O)C[C@@H]1CC[C@@H]1[C@@H]2CC[C@]2(C)[C@@H](O)CC[C@@H]12` [DHT, dihydroxytestosterone], in test [1] (DHT used at the IC50 of Protac-A (12.5 μM)), the “effect on LNCaP cell proliferation” value is given as “no effect”.
Take `C[C@]12CC[C@@H]3c4ccc(O)cc4CC[C@H]3[C@@H]1CC[C@@H]2O` [estradiol, 17β-estradiol]: in test [2], the “effect on proliferation of MCF-7 cells” value was “no effect”. In addition, the “effect on proliferation of T47D cells” value in test [3] is recorded as “no effect”. The “decrease in ERα levels” value in test [4] is recorded as “approximately 50%”.
Take “H-Leu-Ala-Ala-Tyr-Ile-Gly-Gly-[D-Arg]9-OH [mutant pentapeptide-G-G-(Arg)9]”: the “binding to VHL” value in test [5] is on record as “did not detectably bind”.
With “Leu-Ala-Pro(OH)-Tyr-Ile-Gly-Gly-(D-Arg)9 [Protac-AA]”, in test [1] (72 h and 144 h), the “increase of activity (IC50, LNCaP) over Protac-A” value is “three to seven”. The “effect on proliferation of PC-3 cells” value in test [6] is listed as “not affected”. The “AR protein levels in LNCaP cells” value in test [7] is on record as “reduced”. In addition, the “cell cycle effect in LNCaP cells” value in test [8] is “cell cycle arrest in G1”.

These data come from article PMC5573236 (Oncogene, 2008).
